From ChEMBL document CHEMBL4706684, “Discovering High Potent Hsp90 Inhibitors as Antinasopharyngeal Carcinoma Agents through Fragment Assembling Approach” (J Med Chem, 2021)
The source made the active and inactive calls. The rule behind the calls is not given here.

How the values were obtained:
CNE-2 [1] = experiment: Induction of apoptosis in human CNE-2 cells assessed as necrosis cells level at 100 nM incubated for 12 hrs by Annexin-V/FITC staining based FACS analysis (reference value: 1.45%); type: cell-based; conditions: cne-2, 12 h, 0.1 µM
L02 = experiment: Toxicity in human L02 cells assessed as induction of apoptosis at 62.5 to 1000 nM incubated for 12 hrs by Annexin-V/FITC staining based FACS analysis; type: cell-based; conditions: l02, 12 h, 1 µM, dose 62.5-1000 nM
CNE-2 [2] = experiment: Antitumor activity against human CNE-2 cells xenografted in nu/nu mouse assessed as induction of tumor size shrinkage at 1 mg/kg, ip for 32 days; type: functional, organism-based; conditions: time 32.0 day
CNE-2 [3] = experiment: Induction of apoptosis in human CNE-2 cells assessed as viable cells level at 200 nM incubated for 12 hrs by Annexin-V/FITC staining based FACS analysis (reference value: 96.7%); type: cell-based; conditions: read-out: Activity
How it was run: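 CNE2 cells (RPMI 1640 with 10% FBS) were seeded at 5 × 10⁴ cells per well. After 24 h they were treated with compound in 0.05% DMSO for 12 h. Cells were then washed twice with PBS, pelleted, and stained in binding buffer with Annexin V-FITC and PI for flow cytometry.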

CNE-2 [4] = experiment: Induction of apoptosis in human CNE-2 cells assessed as necrosis cells level at 70 nM incubated for 12 hrs by Annexin-V/FITC staining based FACS analysis (reference value: 1.49%); type: cell-based; conditions: cne-2, 12 h, 0.07 µM

## CC(C)(C)c1ccc(Cn2cc(-c3cc(O)c(O)c(O)c3)nn2)cc1
CNE-2 [1]
  Activity: 0.57%
L02
  Activity: Non-Toxic
CNE-2 [2]
  Activity: Active
CNE-2 [3]
  viability at 0.2 µM: 75.1%
CNE-2 [4]
  Activity: 1.2%
